Test results from ChEMBL document CHEMBL4219224, “Structure based drug design and in vitro metabolism study: Discovery of N-(4-methylthiophenyl)-N,2-dimethyl-cyclopenta[d]pyrimidine as a potent microtubule targeting agent” (Bioorg Med Chem, 2018).

Columns and labels:
[1] = test system: HeLa; assay: Antiproliferative activity against human HeLa cells expressing wild type beta3 tubulin by SRB assay; assay type: functional, cell-based
[2] = organism: Bos taurus; assay: Inhibition of [3H]colchicine binding to bovine brain tubulin at 1 uM measured after 10 mins by scintillation counting method relative to control
Method in brief: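 Reactions of 0.1 mL held 1.0 μM bovine brain tubulin, 5.0 μM [3H]colchicine, inhibitor at 1.0 or 5.0 μM, colchicine-binding stabilizing components and 5% DMSO, assembled on ice with tubulin added last. Incubated 10 min at 37 °C, stopped with ice water, filtered through DEAE-cellulose filters. Bound radiolabel counted by scintillation.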

[3] = test system: SK-OV-3; assay: Antiproliferative activity against human SKOV3 cells by SRB assay; assay type: functional, cell-based
[4] = Resistance index, ratio of IC50 for human SKOV3-MDR1-M6/6 cells to IC50 for human SKOV3 cells; assay type: functional
Method in brief: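 Antiproliferative IC50 by SRB assay (cellular protein) in each isogenic pair: SK-OV-3 parental versus Pgp-expressing, and parental HeLa versus wild-type βIII-tubulin-expressing HeLa. Rr is the IC50 ratio of the modified line to the parental line. At least three independent experiments, each in triplicate, mean ± SD.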

[5] = test system: HeLa; assay: Antiproliferative activity against human HeLa cells by SRB assay; assay type: functional, cell-based
[6] = test system: A549; assay: Growth inhibition of human A549/ATCC cells incubated for 48 hrs by sulforhodamine B assay; assay type: functional; details: A549, 48 h
[7] = test system: EKVX; assay: Growth inhibition of human EKVX cells incubated for 48 hrs by sulforhodamine B assay; assay type: functional
[8] = test system: HOP-92; assay: Growth inhibition of human HOP92 cells incubated for 48 hrs by sulforhodamine B assay; assay type: functional; details: HOP-92, 48 h
[9] = test system: NCI-H226; assay: Growth inhibition of human NCI-H226 cells incubated for 48 hrs by sulforhodamine B assay; assay type: functional; details: NCI-H226, 48 h
[10] = test system: NCI-H23; assay: Growth inhibition of human NCI-H23 cells incubated for 48 hrs by sulforhodamine B assay; assay type: functional; details: NCI-H23, 48 h
[11] = test system: SF-268; assay: Growth inhibition of human SF268 cells incubated for 48 hrs by sulforhodamine B assay; assay type: functional; details: SF-268, 48 h
[12] = test system: SF-295; assay: Growth inhibition of human SF295 cells incubated for 48 hrs by sulforhodamine B assay; assay type: functional; details: SF-295, 48 h
[13] = test system: SF-539; assay: Growth inhibition of human SF539 cells incubated for 48 hrs by sulforhodamine B assay; assay type: functional; details: SF-539, 48 h
[14] = test system: SNB-75; assay: Growth inhibition of human SNB75 cells incubated for 48 hrs by sulforhodamine B assay; assay type: functional; details: SNB-75, 48 h
[15] = test system: U-251; assay: Growth inhibition of human U251 cells incubated for 48 hrs by sulforhodamine B assay; assay type: functional; details: U-251, 48 h
[16] = test system: 786-0; assay: Growth inhibition of human 786-0 cells incubated for 48 hrs by sulforhodamine B assay; assay type: functional; details: 786-0, 48 h
[17] = test system: A498; assay: Growth inhibition of human A498 cells incubated for 48 hrs by sulforhodamine B assay; assay type: functional; details: A498, 48 h
[18] = test system: CAKI-1; assay: Growth inhibition of human Caki1 cells incubated for 48 hrs by sulforhodamine B assay; assay type: functional; details: CAKI-1, 48 h
[19] = test system: RXF 393; assay: Growth inhibition of human RXF393 cells incubated for 48 hrs by sulforhodamine B assay; assay type: functional; details: RXF 393, 48 h
[20] = test system: SN12C; assay: Growth inhibition of human SN12C cells incubated for 48 hrs by sulforhodamine B assay; assay type: functional
[21] = test system: COLO 205; assay: Growth inhibition of human COLO205 cells incubated for 48 hrs by sulforhodamine B assay; assay type: functional; details: COLO 205, 48 h
[22] = test system: HCT-116; assay: Growth inhibition of human HCT116 cells incubated for 48 hrs by sulforhodamine B assay; assay type: functional; details: HCT-116, 48 h
[23] = test system: HT-29; assay: Growth inhibition of human HT-29 cells incubated for 48 hrs by sulforhodamine B assay; assay type: functional; details: HT-29, 48 h
[24] = test system: KM12; assay: Growth inhibition of human KM12 cells incubated for 48 hrs by sulforhodamine B assay; assay type: functional; details: KM12, 48 h
[25] = test system: SW-620; assay: Growth inhibition of human SW620 cells incubated for 48 hrs by sulforhodamine B assay; assay type: functional; details: SW-620, 48 h
[26] = test system: IGROV-1; assay: Growth inhibition of human IGROV1 cells incubated for 48 hrs by sulforhodamine B assay; assay type: functional; details: IGROV-1, 48 h
[27] = test system: OVCAR-4; assay: Growth inhibition of human OVCAR4 cells incubated for 48 hrs by sulforhodamine B assay; assay type: functional; details: OVCAR-4, 48 h
[28] = test system: OVCAR-8; assay: Growth inhibition of human OVCAR8 cells incubated for 48 hrs by sulforhodamine B assay; assay type: functional; details: OVCAR-8, 48 h
[29] = test system: SK-OV-3; assay: Growth inhibition of human SKOV3 cells incubated for 48 hrs by sulforhodamine B assay; assay type: functional; details: SK-OV-3, 48 h
[30] = test system: LOX IMVI; assay: Growth inhibition of human LOXIMVI cells incubated for 48 hrs by sulforhodamine B assay; assay type: functional
[31] = test system: M14; assay: Growth inhibition of human M14 cells incubated for 48 hrs by sulforhodamine B assay; assay type: functional; details: M14, 48 h
[32] = test system: SK-MEL-2; assay: Growth inhibition of human SK-MEL-2 cells incubated for 48 hrs by sulforhodamine B assay; assay type: functional; details: SK-MEL-2, 48 h
[33] = test system: UACC-62; assay: Growth inhibition of human UACC62 cells incubated for 48 hrs by sulforhodamine B assay; assay type: functional; details: UACC-62, 48 h
[34] = test system: PC-3; assay: Growth inhibition of human PC3 cells incubated for 48 hrs by sulforhodamine B assay; assay type: functional; details: PC-3, 48 h
[35] = test system: MCF7; assay: Growth inhibition of human MCF7 cells incubated for 48 hrs by sulforhodamine B assay; assay type: functional; details: MCF7, 48 h
[36] = test system: MDA-MB-231; assay: Growth inhibition of human MDA-MB-231 cells incubated for 48 hrs by sulforhodamine B assay; assay type: functional; details: MDA-MB-231, 48 h
[37] = test system: BT-549; assay: Growth inhibition of human BT549 cells incubated for 48 hrs by sulforhodamine B assay; assay type: functional; details: BT-549, 48 h
[38] = test system: CCRF-CEM; assay: Growth inhibition of human CCRF-CEM cells incubated for 48 hrs by sulforhodamine B assay; assay type: functional
[39] = test system: HL-60(TB); assay: Growth inhibition of human HL-60(TB) cells incubated for 48 hrs by sulforhodamine B assay; assay type: functional; details: HL-60, 48 h
[40] = test system: MOLT-4; assay: Growth inhibition of human MOLT4 cells incubated for 48 hrs by sulforhodamine B assay; assay type: functional; details: MOLT-4, 48 h
[41] = Retention time of the compound in human liver microsomes at 20 uM by LC-MS/MS analysis; assay type: ADME, microsome
Method in brief: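 Human liver microsomes (both genders; 1.0 mg/mL) in 100 mM PBS pH 7.4 with 3 mM MgCl2 and 10 mM NADPH, preincubated at 37 °C. Reaction started with compound at 20 μM final (from DMSO stock); propranolol 5 μM as control. Aliquots at 0 and 60 min quenched in ice-cold ACN. Analysed by LC/MS/MS on a C18 column, 5–75% B gradient over 30 min, ESI.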

[42] = test system: MDA-MB-435 (human); assay: Antiproliferative activity against human MDA-MB-435 cells by SRB assay

CSc1ccc(N(C)c2nc(C)nc3c2CCC3)cc1
IC50 [1]: 5.3 nM | inhibition [2]: 74% | IC50 [3]: 7.2 nM | Ratio IC50 [4]: 1.3 | IC50 [5]: 7 nM | GI50 [6]: < 10 nM | GI50 [7]: < 10 nM | GI50 [8]: < 10 nM | GI50 [9]: < 10 nM | GI50 [10]: < 10 nM | GI50 [11]: < 10 nM | GI50 [12]: < 10 nM | GI50 [13]: < 10 nM | GI50 [14]: < 10 nM | GI50 [15]: < 10 nM | GI50 [16]: < 10 nM | GI50 [17]: < 10 nM | GI50 [18]: < 10 nM | GI50 [19]: < 10 nM | GI50 [20]: < 10 nM | GI50 [21]: < 10 nM | GI50 [22]: < 10 nM | GI50 [23]: < 10 nM | GI50 [24]: < 10 nM | GI50 [25]: < 10 nM | GI50 [26]: < 10 nM | GI50 [27]: < 10 nM | GI50 [28]: < 10 nM | GI50 [29]: < 10 nM | GI50 [30]: < 10 nM | GI50 [31]: < 10 nM | GI50 [32]: < 10 nM | GI50 [33]: < 10 nM | GI50 [34]: < 10 nM | GI50 [35]: < 10 nM | GI50 [36]: < 10 nM | GI50 [37]: < 10 nM | GI50 [38]: < 10 nM | GI50 [39]: < 10 nM | GI50 [40]: < 10 nM | Retention_time [41]: 17.4 min | IC50 [42]: 4.6 nM
